For orientation: EC50 means the concentration needed to bring the measured effect to its halfway point. A low value points to a more potent agent. The term CC50 denotes the concentration that lowers cell viability or growth by half.

The test system of assay [1] is HEL. In words: Effective concentration required to inhibit HCMV AD169 strain-induced cytopathicity in human embryonic lung (HEL) fibroblast cell cultures at day 7 of postinfection. The assay is classed as functional, cell-based. The conditions noted are these: 168 h. The method in brief: (§1)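 Confluent HEL fibroblast monolayers were infected with 100 PFU of HCMV per well and adsorbed for 1-2 h. Residual virus was removed, and cells were kept in MEM with 2% inactivated FCS, 1% L-glutamine and 0.3% sodium bicarbonate plus varying compound concentrations. Cytopathicity was scored at day 7, and EC50 was the concentration reducing virus-induced CPE by 50% versus untreated control.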
Background: Damage to the host cells serves as the signal in cytopathic effect assays.

In assay [2] the test system is HEL. In words: Effective concentration required to inhibit HCMV Davis strain-induced cytopathicity in human embryonic lung (HEL) fibroblast cell cultures at day 7 of postinfection. Type of assay: functional, cell-based. The conditions noted are these: 168 h. In short, it runs like this: as §1
Assay [3] deals with HEL. In words: Cytostatic concentration required to inhibit HEL cell proliferation measured at day 4. Type of assay: functional. As to conditions: Homo sapiens, 96 h. In short, it runs like this:
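Growing, subconfluent HEL cells were exposed to different compound concentrations, then trypsinized and counted with a Coulter counter. The 50% value was the concentration reducing cell number by 50% relative to untreated cells.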

The test system of assay [4] is HEL. Description: Minimal cytotoxic concentration required to cause a microscopically visible alteration of HEL cell morphology as measured at day 7 postinfection. As to conditions: Homo sapiens, 168 h. Type of assay: functional. In short, it runs like this:
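MCC was assessed within the antiviral assay on confluent HEL monolayers exposed to varying compound concentrations. It was taken at day 7 as the lowest concentration giving microscopically visible cytotoxicity (altered morphology).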

On to `CCCCCCCCCCCCCCc1cc2cn(C3CCC(CO)O3)c(=O)nc2o1` (stereo not drawn), for which the EC50 was 25 µM in assay [1] and 40 µM in assay [2]. In assay [3], the CC50 was greater than 200 µM. In assay [4], this compound displayed an MCC of 200 µM.

Consider `CCCCCCCCc1cc2cn(C3CCC(CO)O3)c(=O)nc2o1` (stereo not drawn), for which the concentration for a half-maximal effect (EC50) is 2.5 µM in assay [1] and 3 µM in assay [2]. The compound further gave a CC50 in assay [3] of 112 µM. The same compound yielded an MCC in assay [4] of 20 µM.

As for `CCCCCCc1cc2cn(C3CCC(CO)O3)c(=O)nc2o1` (stereo not drawn), the EC50 was 32 µM in assay [1] and greater than 50 µM in assay [2]. Besides, the CC50 in assay [3] came out at 143 µM. Besides, the MCC in assay [4] is 200 µM.

`CCCCCCCCCCCc1cc2cn(C3CCC(CO)O3)c(=O)nc2o1` (stereo not drawn): the EC50 in assay [1] was 1.4 µM; in assay [2], 1.2 µM. The compound also gave a CC50 in assay [3] greater than 200 µM. Besides, in assay [4], the MCC came to 50 µM.

Take `CCCCCCCCCc1cc2cn(C3CCC(CO)O3)c(=O)nc2o1` (stereo not drawn): the EC50 came out at 1.2 µM in assay [1] and 1.3 µM in assay [2]. The CC50 in assay [3] was greater than 200 µM. This compound had an MCC in assay [4] of 58 µM.

Turning to `CCCCCCCCCCc1cc2cn(C3CCC(CO)O3)c(=O)nc2o1` (stereo not drawn), the figures for the EC50 in assay [1] and in assay [2] were 2.6 µM and 3.2 µM, respectively. Moreover, the CC50 in assay [3] was greater than 200 µM. In assay [4], the MCC was greater than 20 µM.

Regarding `CCCCCCCCCCCCc1cc2cn(C3CCC(CO)O3)c(=O)nc2o1` (stereo not drawn), the values for the EC50 in assay [1] and in assay [2] were 3.7 µM and 5 µM, respectively. In assay [3], this compound came in with a CC50 greater than 200 µM. For the same compound, the MCC in assay [4] is 200 µM.

With `Nc1ccn(C[C@@H](CO)OCP(=O)(O)O)c(=O)n1` [CIDOFOVIR], the CC50 in assay [3] turned out to be 158 µM. The compound also had an MCC in assay [4] greater than 150 µM.

With `O=C(O)P(=O)(O)O` [FOSCARNET], the EC50 in assay [1] turned out to be 53 µM; in assay [2], 62 µM. Moreover, the CC50 in assay [3] is 500 µM. This compound also displayed an MCC in assay [4] greater than 400 µM.

As to `Nc1nc2c(ncn2COC(CO)CO)c(=O)[nH]1` [GANCICLOVIR], the figures for the EC50 in assay [1] and in assay [2] were 2.7 µM and 3.9 µM, respectively. The cytotoxic concentration (CC50) in assay [3] is greater than 150 µM. The compound further came in with an MCC in assay [4] greater than 150 µM.

Values taken from ChEMBL document CHEMBL1148438, “Discovery of a new family of inhibitors of human cytomegalovirus (HCMV) based upon lipophilic alkyl furano pyrimidine dideoxy nucleosides: action via a novel non-nucleosidic mechanism” (J Med Chem, 2004).
